# Results taken from ChEMBL document CHEMBL5724801, “EUbOPEN Chemogenomics Library - Multiplex” (2024).
# “And” between values parts separate entries of the source, which are not always exact repeats. Equal entries are not always repeated.
# System: HEK-293T
# Test: Multiplex assay against HEK293T
# Format: toxicity, cell-based
# Conditions: human
# Procedure, shortened: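 Values for tubulin, mitochondrial-mass and membrane-permeability phenotypes are per cents of cells with healthy nuclei. These cells were identified by CellPathfinder machine-learning gating of live cells that had been stained at seeding with Hoechst33342, BioTracker Green Microtubule Cytoskeleton Dye, MitoTracker Red and Annexin V Alexa Fluor 680 and imaged on a CQ1 microscope at 37°C and 5% CO2 after compound addition. The gating first set Hoechst high-intensity objects apart from normal cells, then split normal cells into healthy, pyknosed or fragmented nuclei, and pyknosed cells into mitotic or apoptotic.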
# [1] = 12 h, 1 µM, compound concentration 1 uM
# [2] = 12 h, 10 µM, compound concentration 10 uM
# [3] = 24 h, 1 µM, compound concentration 1 uM
# [4] = 24 h, 10 µM, compound concentration 10 uM
# [5] = 48 h, 1 µM, compound concentration 1 uM
# [6] = 48 h, 10 µM, compound concentration 10 uM
structure (smiles),measurement,setting,value
COc1ccc2c(c1)C(C(=O)N(Cc1ccc(N(C)C)cc1)c1ccc(C(C)C)cc1)CCC2.Cl (stereo unspecified),Population Apoptotic (%),[1],30% and 43%
same,Population Fragmented Nuclei (%),[1],6% and 5%
same,Population Healthy Nuclei (%),[1],80% and 79%
same,Population Hoechst High Intensity Objects (%),[1],7% and 4%
same,Population Membrane Permeable-Phenotype (%),[1],0%
same,Population Mitochondria Different-Phenotype (%),[1],39% and 61%
same,Population Mitotic Cells (%),[1],70% and 56%
same,Population Normal (%),[1],92% and 95%
same,Population Pyknosed Nuclei (%),[1],13% and 14%
same,Population Tubulin-Different-Phenotype (%),[1],27% and 23%
same,Total Cell Count,[1],413 and 330
same,Population Apoptotic (%),[2],60% and 63%
same,Population Fragmented Nuclei (%),[2],9% and 4%
same,Population Healthy Nuclei (%),[2],78% and 77%
same,Population Hoechst High Intensity Objects (%),[2],10% and 6%
same,Population Membrane Permeable-Phenotype (%),[2],0%
same,Population Mitochondria Different-Phenotype (%),[2],60% and 75%
same,Population Mitotic Cells (%),[2],39% and 36%
same,Population Normal (%),[2],89% and 93%
same,Population Pyknosed Nuclei (%),[2],11% and 17%
same,Population Tubulin-Different-Phenotype (%),[2],64% and 57%
same,Total Cell Count,[2],383 and 361
same,Population Apoptotic (%),[3],31% and 60%
same,Population Fragmented Nuclei (%),[3],9% and 7%
same,Population Healthy Nuclei (%),[3],81% and 79%
same,Population Hoechst High Intensity Objects (%),[3],3% and 6%
same,Population Membrane Permeable-Phenotype (%),[3],0%
same,Population Mitochondria Different-Phenotype (%),[3],20% and 33%
same,Population Mitotic Cells (%),[3],68% and 40%
same,Population Normal (%),[3],96% and 93%
same,Population Pyknosed Nuclei (%),[3],8% and 13%
same,Population Tubulin-Different-Phenotype (%),[3],13% and 11%
same,Total Cell Count,[3],567 and 399
same,Population Apoptotic (%),[4],35% and 45%
same,Population Fragmented Nuclei (%),[4],9% and 7%
same,Population Healthy Nuclei (%),[4],73% and 76%
same,Population Hoechst High Intensity Objects (%),[4],10% and 6%
same,Population Membrane Permeable-Phenotype (%),[4],1% and 0%
same,Population Mitochondria Different-Phenotype (%),[4],51% and 60%
same,Population Mitotic Cells (%),[4],64% and 55%
same,Population Normal (%),[4],89% and 93%
same,Population Pyknosed Nuclei (%),[4],17% and 16%
same,Population Tubulin-Different-Phenotype (%),[4],70% and 60%
same,Total Cell Count,[4],409 and 389
same,Population Apoptotic (%),[5],20% and 46%
same,Population Fragmented Nuclei (%),[5],12%
same,Population Healthy Nuclei (%),[5],80% and 81%
same,Population Hoechst High Intensity Objects (%),[5],1% and 4%
same,Population Membrane Permeable-Phenotype (%),[5],1% and 0%
same,Population Mitochondria Different-Phenotype (%),[5],10% and 17%
same,Population Mitotic Cells (%),[5],79% and 53%
same,Population Normal (%),[5],98% and 95%
same,Population Pyknosed Nuclei (%),[5],6%
same,Population Tubulin-Different-Phenotype (%),[5],10% and 15%
same,Total Cell Count,[5],968 and 631
same,Population Apoptotic (%),[6],59% and 36%
same,Population Fragmented Nuclei (%),[6],15% and 11%
same,Population Healthy Nuclei (%),[6],75% and 79%
same,Population Hoechst High Intensity Objects (%),[6],9% and 3%
same,Population Membrane Permeable-Phenotype (%),[6],6% and 2%
same,Population Mitochondria Different-Phenotype (%),[6],25% and 24%
same,Population Mitotic Cells (%),[6],40% and 63%
same,Population Normal (%),[6],90% and 96%
same,Population Pyknosed Nuclei (%),[6],9% and 8%
same,Population Tubulin-Different-Phenotype (%),[6],53% and 50%
same,Total Cell Count,[6],558 and 482
